Compounds with a hit are over-represented: about 11% of the library has one in this group of screens.
RORa activator = activators of orphan receptor RORA, primary screen, cell-based, luminescence. AID 560, 2006. CHO-K1 Gal4-RORA LBD luciferase reporter; percent increase over mock-subtracted basal signal. activation, % at 10 µM. actives 1.5% (n = 65,000). Nuclear receptor ROR-alpha (Homo sapiens), P35398;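 active means activation above the mean of all tested compounds plus 3 SD, cut at about 49% in these data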
M1 agonist = M1 muscarinic receptor agonists, primary screen, CHO-M1 cells, Fluo-4 calcium, agonist mode | Muscarinic acetylcholine receptor M1 | Fluo-4 calcium fluorescence; active compounds read high | B-score at 10 µM | actives 3% (n = 64,000) | AID 626, 2007;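 active means fluorescence rise, raw or as B-score row- and column-corrected plate score, outside the 99.7% band of its plate's samples, either direction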
D1 mod = D1 CRE-luciferase signal change, two-sided – cell-based, HEK293 D1, dopamine EC30, D1 allosteric modulator project, primary screen; actives 5.9% (n = 58,000); dopamine EC30 potentiation; actives deviate in either direction; B-score at 10 µM;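 active means luminescence count or its row- and column-corrected plate score outside the 99.7% band of the plate's sample wells, on either side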
Htt clearance = clearance of mutant huntingtin inclusions, primary screen, imaging, HeLa Exon1htt(103Q)mCFP, confocal imaging | aggregate imaging; zero = plate's median compound well | inhibition, % at 1.5 µM | actives 0.42% (n = 47,000) | AID 853, 2007;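 active means inhibition of aggregate fluorescence above about 70%, also judged a hit by eye on the cell image, limit read from the data, passing the limit was not always enough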;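 further: cells exposed to compound for three days before fixation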
M1 antag = antagonists of rat M1 muscarinic receptor; CHO-M1 cells, Fluo-4 calcium, ACh EC80 antagonist mode; active compounds read low; B-score at 10 µM; actives 3.4% (n = 64,000); AID 628, 2007;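 active means calcium fluorescence response, raw or row-and-column corrected B-score, differing from the plate sample mean either way at a set confidence level, mostly lower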
Target sequence (P08482 whole entry, looked up): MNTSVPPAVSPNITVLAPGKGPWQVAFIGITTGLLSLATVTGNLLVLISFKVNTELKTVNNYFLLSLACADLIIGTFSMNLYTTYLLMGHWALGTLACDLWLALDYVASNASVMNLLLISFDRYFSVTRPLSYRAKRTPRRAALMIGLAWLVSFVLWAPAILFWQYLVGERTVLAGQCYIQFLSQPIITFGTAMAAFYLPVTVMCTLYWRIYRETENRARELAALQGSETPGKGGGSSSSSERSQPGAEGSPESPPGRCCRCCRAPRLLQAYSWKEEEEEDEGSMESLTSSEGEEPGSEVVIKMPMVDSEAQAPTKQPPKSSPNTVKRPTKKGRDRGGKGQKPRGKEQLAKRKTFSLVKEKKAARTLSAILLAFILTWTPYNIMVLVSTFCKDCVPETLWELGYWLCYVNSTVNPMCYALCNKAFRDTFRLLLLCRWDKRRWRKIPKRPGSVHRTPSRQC
SF-1 act = activators of human SF-1, primary screen, cell-based, CHO-K1, Gal4-SF-1 LBD, luciferase luminescence | AID 522, 2006 | Steroidogenic factor 1 (Homo sapiens), Q13285 | activation, % at 10 µM | actives 1.9% (n = 65,000) | CHO-K1 Gal4-SF-1 LBD luciferase reporter; % increase over DMSO SF-1-specific signal;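 active means activation above the mean activation of all tested compounds plus 3 SD, cut at about 50% in these data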
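Test system: transient Gal4-SF-1 LBD reporter, CHO-K1; Amount: 4,000 CHO-K1 cells per well; Doses: 10 µM only; Timing: compound exposure 20 h at 37 °C; Signal: luciferase light emission; Read-out basis: percent activation relative to DMSO median and mock-transfected background; Control set: DMSO negative control and −SF1 background wells; Replicates: one test per compound.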
Of the large screens only hits and unclear results are named; the others gave an inactive call.

Cc1cccc(N(CC(=O)NCC2CCCO2)C(=O)CCC(=O)Nc2cc(C)on2)c1 (configuration not stated)	none (no result: Htt clearance)
CCc1ccc(-c2ccc(C(=O)O)cc2)nc1	SF-1 act 85.1
CN1CCN(CCCNC(=O)c2cc3c(-c4ccc(Cl)cc4)nn(C)c3s2)CC1	D1 mod -2.03
COC(=O)c1ccccc1NC(=O)CSc1ccccc1	none (no result: M1 agonist, Htt clearance, M1 antag)
CCOC(=O)c1cnn(-c2ncnc3c2oc2ccccc23)c1N	D1 mod -3.71 (no result: Htt clearance)
CCCC(=O)Nc1cc(=O)n(C)c(=O)n1C	none
COc1ccccc1C1C=C(c2ccccc2)Nc2nnnn21 (configuration not stated)	none (no result: M1 agonist, D1 mod, Htt clearance, M1 antag)
O=C(Cc1ccccc1)Nc1nc2ccccc2[nH]1	D1 mod -5.51
CCOc1ccc(-c2nnn(CC(=O)NCc3cccs3)n2)cc1	none
Cc1ccc(N(C)C(=O)N2CCN(S(=O)(=O)c3ccc(C)c(C)c3)CC2)cc1	none (no result: RORa activator, M1 agonist, D1 mod, M1 antag, SF-1 act)
COc1cccc(NC(=O)COc2ccccc2C(N)=O)c1	SF-1 act 62
CCOC(=O)c1ccc(N2C(=O)c3n[nH]c(C)c3C2c2ccc(OC)c(OC)c2)cc1 (configuration not stated)	D1 mod -2.31
Cc1nn2c(-c3ccccc3)nnc2c2ccccc12	Htt clearance inconclusive, M1 antag 2.05
CCc1nc2oc3ccccc3c(=O)c2c(=O)n1CCOC	none
c1ccc(N2CCN(c3ccccc3)C2c2cccs2)cc1	RORa activator 58.4
CCCC/C(O)=N\S(=O)(=O)c1ccc(N=NN(C)C)cc1	none (no result: RORa activator, M1 agonist, D1 mod, M1 antag, SF-1 act)
Cc1cc(C)c2c(n1)nn1c(N3CCN(c4ccccc4)CC3)cc(C)nc21	D1 mod -4.1 (no result: Htt clearance)
COC(=O)c1c(NC(=O)CN2CCN(C(=O)c3ccco3)CC2)c2cc(C)ccc2n1C	D1 mod -2.8 (no result: Htt clearance)
CC1(C)CC(=O)C=C(NCc2cccnc2)C1	none
COC(=O)CN1CCN(C(=O)c2ccc(F)cc2)c2ccccc2C1	none
O=C(NC1CC1)c1cccc(Nc2ccc(-c3ccc4c(c3)OCCO4)nn2)c1	M1 agonist 3.8 (no result: Htt clearance)
O=C(Nc1ccccc1)N1CCCc2ccccc21	Htt clearance 82.7 (no result: RORa activator, M1 agonist, D1 mod, M1 antag, SF-1 act)
CCNC(=O)NC(=O)COc1ccccc1C#N	SF-1 act 54 (no result: Htt clearance)
Cc1ccc(NCc2nc3ccccc3n2C)cc1	D1 mod -4.1 (no result: Htt clearance)
CCCOC(=O)CSc1nnc(-c2ccccc2Cl)o1	none
CCCCC(=O)Nc1cc(NC(=O)CCCC)cc(C(=O)O)c1	D1 mod -4.2
COCCCNC(=O)c1ccccc1NS(=O)(=O)c1ccc(C)cc1	none
CCCCCCn1c(SCCN2CCOCC2)nc2c1c(=O)[nH]c(=O)n2C	none (no result: D1 mod, Htt clearance)
O=C(Nc1ccc(NC(=O)C23CC4CC(CC(C4)C2)C3)cn1)c1ccco1	SF-1 act 90
COc1ccc(OC)c(C2CC(=O)Nc3cc(OC)c(OC)c(OC)c32)c1 (configuration not stated)	none (no result: D1 mod, Htt clearance)
CCCCCn1c(NC2CCCCC2)nc2c1c(=O)[nH]c(=O)n2C	D1 mod 5.68 (no result: Htt clearance)
Cc1ccc2nc3sc(C(=O)N4CCOCC4)c(N)c3cc2c1	D1 mod -5.51
COc1ccc(-c2cc(-c3ccc(OC)cc3)[nH]n2)cc1	RORa activator 65
O=C(c1ccco1)N1CCN(S(=O)(=O)c2ccc(Oc3ccccc3)cc2)CC1	none
CCOC(=O)c1c(C)c(C(=O)Nc2ccc(N(C)C)cc2)c(C)n1CC	RORa activator 54, SF-1 act 72
O=C(c1ccccc1)c1c[nH]c2cc3c(cc2c1=O)OCCO3	SF-1 act 50.0
S=C(c1ccc(-c2cccc(Cl)c2)o1)N1CCOCC1	RORa activator 61.1 (no result: Htt clearance)
COCc1nc(-c2ccc(-c3ccc(OC)cc3)nc2OC)no1	RORa activator 49.3 (no result: Htt clearance)
Cc1nc2cc(N3CCN(C)CC3)c(NC(=O)Cc3ccccc3)cc2c(=O)n1Cc1ccccc1	D1 mod -2.41
Cc1cc(C)n(-c2nc3ccccc3c(=O)n2OC2CCCCC2)n1	none
COc1ccccc1OCC(=O)Nc1cccc(-c2nc3ccccc3o2)c1	SF-1 act 61
c1ccc(-c2cnc(CSc3nnc4ccccn34)o2)cc1	SF-1 act 71.1 (no result: D1 mod, Htt clearance)
COC(=O)COc1ccc(Oc2cc(C)nc(SC)n2)nn1	none
COc1ccc(Cc2nnc3n2N=C(c2cc4ccccc4o2)CS3)cc1OC	D1 mod 3.01
CN1C(=O)c2ccc(N3CCCC3)cc2C1=O	M1 agonist 13.3 (no result: Htt clearance)
CCOC(=O)c1cnn(-c2sc(C(=O)OCC)c(C)c2C(=O)OCC)c1N	M1 agonist -3.41 (no result: Htt clearance)
Cc1ccc(S(=O)(=O)Nc2nc3ccc(S(=O)(=O)N4CCCC4)cc3s2)cc1	none
Cc1sc2nc(CN(Cc3cccs3)C(=O)C3CC3)[nH]c(=O)c2c1C	none
C=CCc1ccccc1OCC(O)CN1CCN(c2ccccc2OC)CC1 (configuration not stated)	D1 mod -6.1 (no result: Htt clearance)
c1ccc(Cc2nnc3n2CCCCC3)cc1	none
O=C(Cc1c[nH]c2ccccc12)Nc1nc2ccccc2[nH]1	none
CCC(c1nnnn1Cc1ccccc1)N(Cc1ccco1)Cc1cc2cc(OC)ccc2[nH]c1=O (configuration not stated)	none (no result: D1 mod, Htt clearance)
Clc1ccccc1Cn1nnc(-c2cccs2)n1	SF-1 act 51
Cn1nc(-c2ccc(Cl)cc2)c2cc(C(=O)NCC3CCCO3)sc21 (configuration not stated)	none
CCOC(=O)c1cnn(-c2ccccn2)c1N	RORa activator 53.0 (no result: Htt clearance)
CCn1nc(C)c(NC(=O)CCCSc2nc(-c3ccco3)cc(C(F)(F)F)n2)c1C	none (no result: Htt clearance)
COC(=O)c1cccc(S(=O)(=O)N2CCC(C)CC2)c1	Htt clearance 71.4
COc1cc(C)c(CNc2ccc(OC)c(OC)c2)cc1C	none (no result: Htt clearance)
COc1ccccc1Nc1ncc(-c2cccs2)s1	SF-1 act 94.7 (no result: D1 mod)
COc1ccc(Cc2c(O)nc(SC)n(C(C)=O)c2=O)cc1	none
CCOC(=O)Cn1c(N2CCOCC2)nc2c1c(=O)[nH]c(=O)n2C	Htt clearance inconclusive
CCc1ccc(S(=O)(=O)NC(CC(=O)O)c2ccccc2)cc1 (configuration not stated)	D1 mod -6.5
COc1ccc(Br)cc1C1N2CC3(C)CN1CC(C)(C2)C3=O (configuration not stated)	none (no result: Htt clearance)
CC(=O)Nc1nc2n(n1)C(c1ccc(Cl)cc1)C=C(C)N2 (configuration not stated)	M1 antag 1.9
Cc1noc(C)c1C(=O)OCC(=O)Nc1ccccc1Oc1ccccc1	none (no result: RORa activator, M1 agonist, D1 mod, M1 antag, SF-1 act)
O=C(CCn1c(=O)oc2ccccc21)N(Cc1ccccc1)c1ccccn1	Htt clearance 72.8
COc1ccc(-n2c(SCC(N)=O)nnc2-c2ccccc2F)cc1	none (no result: M1 agonist, M1 antag)

Assay outcomes deposited in PubChem by several laboratories.
